# Screening data (PubChem)
# M4 ag: human M4 muscarinic receptor agonists, primary screen, CHO-K1 cells, Fluo-8 calcium fluorescence. activation, % at 3 µM. 0.14% of 360,000 active. Muscarinic acetylcholine receptor M4 (Homo sapiens), P08173. CHO-K1 hM4/Gqi5; vehicle 0%, full acetylcholine response 100%;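 active = activation above the run mean over all test wells plus 3 SD, cut at about 32% in these data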;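 note: peak over basal fluorescence ratio per well then scaled between controls; 0% = DMSO wells and 100% = acetylcholine at EC100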
# M4 PAM: human M4 muscarinic receptor positive allosteric modulators, primary screen, CHO-K1 cells, Fluo-8 calcium fluorescence; Muscarinic acetylcholine receptor M4 (Homo sapiens), P08173; CHO-K1 hM4/Gqi5, ACh EC20; 0% = ACh EC20, 100% = maximal ACh; activation, % at 3 µM; 0.4% of 360,000 active;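 active = activation above its plate's cutoff, the mean activation of sample wells plus 3 SD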
# TAAR1 agonist: human TAAR1 agonists, primary screen, Fluo-8 calcium fluorescence, CHO RD-HGA16 cells. 0.99% of 360,000 active. activation, % at 3 µM. vehicle wells 0%, saturating PEA agonist 100%. Trace amine-associated receptor 1 (Homo sapiens), Q96RJ0;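 active = activation above the mean activation of all test compounds in the run plus 3 SD, cut at about 38% in these data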
# Target sequence (Q96RJ0 whole entry, looked up): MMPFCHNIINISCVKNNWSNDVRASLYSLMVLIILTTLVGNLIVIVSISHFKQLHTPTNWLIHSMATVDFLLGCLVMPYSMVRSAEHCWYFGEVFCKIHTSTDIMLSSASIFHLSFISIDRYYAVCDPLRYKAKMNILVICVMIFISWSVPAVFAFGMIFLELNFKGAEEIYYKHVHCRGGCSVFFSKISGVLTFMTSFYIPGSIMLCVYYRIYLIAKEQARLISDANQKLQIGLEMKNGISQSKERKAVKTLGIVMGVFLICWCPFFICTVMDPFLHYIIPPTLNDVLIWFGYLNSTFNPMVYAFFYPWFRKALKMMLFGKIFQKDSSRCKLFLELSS
#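 Signal – calcium-sensitive Fluo-8 signal, excitation 470-495, emission 515-575 nm · System – RD-HGA16 (CHO) cells co-expressing Gα16 and hTAAR1 · Incubation – 17-24 h seeding, 75 min 37 °C dye, 30 min RT · Compound dosing – 3 µM single concentration · Repeats – no replicates (n 1)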
# M4 antag: human M4 muscarinic receptor antagonists, primary screen, CHO cells, Fluo-8 calcium fluorescence | inhibition, % at 3 µM | 0.73% of 360,000 active | Muscarinic acetylcholine receptor M4 (Homo sapiens), P08173 | CHO-hM4 cells, ACh EC80;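 active = inhibition above its plate's cutoff, the mean inhibition of sample wells plus 3 SD, cut at about 27% in these data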;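 note: 0% = acetylcholine EC80 with DMSO and 100% = DMSO without agonist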
# TAAR1 antagonist: human TAAR1 antagonists, primary screen, Fluo-8 calcium fluorescence, CHO RD-HGA16 cells; Trace amine-associated receptor 1 (Homo sapiens), Q96RJ0; 1.5% of 360,000 active; inhibition, % at 3 µM; antagonist;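 active = inhibition above a per-plate cutoff, the mean inhibition of test compounds on that plate plus 3 SD, cut at about 49% in these data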;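 note: 0% = DMSO plus EC80 beta-PEA response and 100% = DMSO alone without agonist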
#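 Test system: RD-HGA16 CHO cells with stable hTAAR1 and Gα16 / Probe or stimulus: EC80 β-phenethylamine stimulus / Times: seeding 17-24 h prior, 75-min 37 °C, 30-min RT dye loading / Detection: Fluo-8 calcium-sensitive fluorescence / Read-out basis: % inhibition scaled between DMSO and EC80 PEA controls / Repeats: singlicate, one well per test compound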
# * hit, by the source's call; . = no result given. This is a sample that favours compounds with a hit; in the whole collection about 3% have one here.
SMILES,M4 ag,M4 PAM,TAAR1 agonist,M4 antag,TAAR1 antagonist
COc1ccc(CCNC(=O)C(=O)NCC2OCCCN2S(=O)(=O)c2cc(C)ccc2C)cc1 (configuration not stated),6,-5,5,2,-4
C[C@H](CO)N1C[C@H](C)[C@@H](CN(C)Cc2ccc(Cl)c(Cl)c2)Oc2c(NC(=O)Cc3ccccc3)cccc2C1=O,21,-8,27,31*,71*
Cc1ccc(S(=O)(=O)/N=C2/NC(=O)/C(=C/c3cc([N+](=O)[O-])ccc3O)S2)cc1,108*,-26,30,30*,38
CCCCn1nnc(NC(=O)CC23CC4CC(CC(C4)C2)C3)n1,1,15*,12,-8,-2
Cc1c(CC(=O)NCCCCCC(=O)O)c(=O)oc2c(C)c3oc4c(c3cc12)CCCC4,1,14*,-1,-4,-24
CCOC(=O)Cc1csc(N/N=C/c2ccccc2)n1,7,24*,12,-12,16
COc1ccccc1CN(C)C(=O)c1cc(C)nc2ccccc12,17,-12,12,-6,36
COc1ccc(CC(=O)Nc2cccc(-c3nnc(-c4cccc(C)c4)o3)c2)cc1OC,21,-21,22,21,78*
O=c1c2[nH]c3ccccc3c2ncn1Cc1ccco1,2,6,11,-2,5
CCN=C1NC(c2ccccc2)C(C(=O)OC)=C(C)N1Cc1ccc(C(F)(F)F)cc1 (configuration not stated),.,.,24,.,21
Oc1ccc(N=Nc2c(O)ccc3ccccc23)cc1,1,31*,7,12,-3
COc1ccc(C(CNC(=O)c2ccc(-c3ccccc3Cl)o2)N2CCCC2)cc1 (configuration not stated),6,-11,42*,3,-11
O=C(c1ccc([N+](=O)[O-])cc1)N1CCN=C1SCc1ccccc1,0,10,0,-5,4
CN(C)c1ccc(C=Cc2nccc3ccccc23)cc1,36*,-17,11,23,16
S=C(NCCC(c1ccccc1)c1ccccc1)Nc1ccccc1Cl,3,-9,7,2,50*
COC(=O)C1=C(C)N(Cc2cccc(C(F)(F)F)c2)C(=NCc2cc(OC)c(OC)c(OC)c2)NC1c1cccc(Cl)c1 (configuration not stated),.,.,31,.,25
O=C1CN(C(=O)c2cccc(F)c2)C(c2ccc(F)cc2)c2cc(F)ccc2N1 (configuration not stated),8,-19,2,52*,-9
CCCNC(=O)N1c2ccccc2Sc2ccccc21,1,-9,-2,0,-27
CCOC(=O)c1ccc(NC(=S)NN)cc1,1,20*,-3,-12,-33
CC1CCCN(Cc2ccc(OCc3ccccc3)cc2)C1 (configuration not stated),4,-17,12,37*,-7
CCOC(=O)CCCCCC(=O)Nc1ccc2c(c1)C(=O)N([C@H](C)CO)C[C@H](C)[C@@H](CN(C)C(=O)Nc1ccccc1)OCCCC[C@@H](C)O2,-1,2,-1,-10,5
CC(C)C[C@@H]1COc2cc(NCCO)ccc2S(=O)(=O)N1,.,.,0,.,-19
Cc1ccc(S(=O)(=O)NCCCN2CCCC2)cc1,6,21*,-1,17,-7
CC(=O)N1C[C@@H](CN2C(=O)CCC2=O)[C@@H]2C[C@H]1c1ccccc1N2C,.,.,2,.,-2
NC(=O)c1ncn([C@@H]2O[C@H](C(=O)Nc3ccc(Oc4ccccc4)nc3)[C@@H](O)[C@H]2O)n1,.,.,1,.,-19
SMILES,M4 ag,M4 PAM,TAAR1 agonist,M4 antag,TAAR1 antagonist
OCCCCCCNc1ccc(CCO)cc1,0,2,0,-12,3
CCCC(=O)Nc1c(-c2ccccc2)[nH][nH]c1=O,0,5,0,-6,1
COc1ccc(C2O[C@@H](C)[C@@H]3C(=O)N4CCc5c([nH]c6ccccc56)[C@@H]4C[C@@H]3N2C)cc1 (some centres not stated),.,.,0,.,-12
Cc1ccc(O)c(C(=O)c2cc(C(=O)NCCc3ccccc3)c(=O)n(CCc3ccccc3)c2)c1,4,-7,4,8,58*
Cc1ccc(C2c3c(n[nH]c3C(C)C)C(=O)N2c2ccccc2)cc1 (configuration not stated),.,.,14,.,-57
O=C(Nc1ccc(Br)cc1)c1cccc(N2C(=O)C3C4CCC(C4)C3C2=O)c1 (configuration not stated),13,-1,22,4,49*
CC1(C(=O)Nc2ccc3c(c2)OCCO3)CCC(=O)N1C1CCN(Cc2ccccc2)CC1 (configuration not stated),0,-3,2,5,3
COc1ccc(-c2cc(C3CCN(c4ccc(C(C)=O)cc4[N+](=O)[O-])CC3)[nH]n2)cc1,6,-10,21,6,39
O=S1(=O)c2cc(Cl)ccc2N2CC[C@H](C2)N1Cc1ccc(Cl)c(Cl)c1,.,.,2,.,2
CCC(C)CCN1C(N(C)C)=NC[C@@H]1C (some centres not stated),1,5,7,39*,11
O=C(Nc1ccc(Br)cc1)c1cccc(N2C(=O)C3C4C=CC(C4)C3C2=O)c1 (configuration not stated),18,-8,10,-5,37
c1ccc(-c2csc3ncnc(NCc4ccccn4)c23)cc1,16,-40,11,17,53*
COc1ccccc1N1CCN(C(=O)c2cccc(S(=O)(=O)Nc3ccccc3F)c2)CC1,19,-12,18,2,54*
Cc1nn(Cc2c(Cl)cccc2Cl)c(C)c1NC(=O)CCCn1nc(C)c([N+](=O)[O-])c1C,6,-5,3,-1,-4
O=C(N[C@H](C(=O)N1CCC[C@H]1C(=O)NCc1ccccc1)C1CCCCC1)c1ccccc1,.,.,-2,.,10
CC(C)NC(=O)N(C)C[C@H]1Oc2ccc(NC(=O)NC3CCCCC3)cc2C(=O)N([C@H](C)CO)C[C@@H]1C,1,12,10,-10,-11
Nc1[nH]n2c(=O)c3c(nc2c1N=Nc1ccccc1)CCCC3,1,30*,6,10,10
Cc1ccc(C)c(-c2cc(C(=O)Nc3nccs3)c3ccccc3n2)c1,9,-22,15,26,51*
S=C(Nc1ccccc1Cl)NC1CCN(Cc2ccccc2)CC1,2,1,4,-1,-10
COC(=O)C1=C(C)N(Cc2ccccc2C(F)(F)F)C(=NCc2ccccc2C(F)(F)F)NC1c1cccc(F)c1 (configuration not stated),.,.,-1,.,6
CC1(C)CC(=O)C2=C(C1)NCN(Cc1ccccc1)C2,1,34*,5,-4,-2
Cc1noc(C)c1-c1ccc(C(=O)NCCN2CCOCC2)c2occc12,2,0,2,8,-12
